ChEMBL document CHEMBL3407461 (J Med Chem, 2014)
Active and inactive are the calls of the source.

How the values were obtained:
[1] = molecular target: T1, Adenosine receptor A1 (Homo sapiens) (UniProt P30542); experiment: Displacement of [3H]R-PIA from human recombinant A1 adenosine receptor expressed in CHO cells at 10 uM after 60 mins by liquid scintillation counting; type: cell-based
T1 sequence (whole entry): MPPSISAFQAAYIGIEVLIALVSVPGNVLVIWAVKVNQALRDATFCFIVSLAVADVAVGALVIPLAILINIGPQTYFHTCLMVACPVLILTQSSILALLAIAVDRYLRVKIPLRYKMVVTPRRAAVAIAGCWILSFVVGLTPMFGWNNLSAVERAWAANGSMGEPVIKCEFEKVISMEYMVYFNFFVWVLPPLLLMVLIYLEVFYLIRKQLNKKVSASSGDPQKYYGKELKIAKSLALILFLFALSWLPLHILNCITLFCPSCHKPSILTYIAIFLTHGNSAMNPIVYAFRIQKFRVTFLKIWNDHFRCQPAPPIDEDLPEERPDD

[2] = molecular target: Adenosine receptor A2a (Homo sapiens) (UniProt P29274); experiment: Displacement of [3H]CGS21680 from human recombinant A2A adenosine receptor expressed in HEK293 cells at 10 uM after 60 mins by liquid scintillation counting; type: cell-based
[3] = molecular target: Adenosine receptor A2a (Mus musculus) (UniProt Q60613); experiment: Displacement of [3H]CGS21680 from mouse A2A adenosine receptor expressed in HEK293 cells at 10 uM after 60 mins by liquid scintillation counting; type: cell-based
[4] = system: Mus musculus; experiment: Antinociceptive activity in chronic constriction injury neutropathic pain CD-1 mouse model assessed as time for peak protection at 3 umol/kg, po; type: functional
Outline: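 Male CD-1 mice (25−30 g), chronic constriction injury of left sciatic nerve (Bennett model) under isoflurane. Dosed by gavage (3 μmol/kg, 0.2 mL) at peak mechano-allodynia on day 7; vehicle 10% DMSO in 0.5% methylcellulose. Paw withdrawal threshold (g) measured on the ipsilateral hind paw from 30 min to 5 h post dose. Expressed as % reversal, mean ± SEM over n animals.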

[5] = system: Mus musculus; experiment: Antinociceptive activity in chronic constriction injury neutropathic pain CD-1 mouse model assessed as maximum protection on ipsilateral hind paw at 3 umol/kg, po after 30 mins to 5 hrs post dose relative to control; type: functional; settings: CD-1, po
[6] = system: Mus musculus; experiment: Antinociceptive activity in chronic constriction injury neutropathic pain CD-1 mouse model at 3 umol/kg, po after 3 hrs post dose relative to control; type: functional
[7] = molecular target: T2, Adenosine receptor A3 (Mus musculus) (UniProt Q61618); experiment: Agonist activity at mouse A3 adenosine receptor expressed in HEK293 cells assessed as inhibition of forskolin-stimulated cAMP production after 15 mins relative to control; type: functional, cell-based
T2 sequence (whole entry): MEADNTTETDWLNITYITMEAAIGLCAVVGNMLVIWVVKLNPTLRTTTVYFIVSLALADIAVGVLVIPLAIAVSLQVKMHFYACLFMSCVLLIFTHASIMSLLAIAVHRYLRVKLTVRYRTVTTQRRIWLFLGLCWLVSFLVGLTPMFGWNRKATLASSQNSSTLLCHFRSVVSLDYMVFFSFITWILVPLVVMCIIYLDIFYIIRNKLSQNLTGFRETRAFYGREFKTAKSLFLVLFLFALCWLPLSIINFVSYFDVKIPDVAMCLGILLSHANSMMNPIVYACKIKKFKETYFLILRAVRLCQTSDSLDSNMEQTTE
Outline: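 2 × 10^5 cells/tube, coincubated with forskolin 10 μM plus ligand for 15 min at 37 °C with shaking. Stopped with HCl. cAMP in supernatant measured by competitive binding.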

[8] = molecular target: T3, Cytochrome P450 1A2 (Homo sapiens, UniProt P05177); experiment: Inhibition of CYP1A2 in human microsomes preincubated for 5 mins before substrate addition measured after 10 mins by LC/MS/MS analysis; type: ADME
T3 sequence (P05177 whole entry): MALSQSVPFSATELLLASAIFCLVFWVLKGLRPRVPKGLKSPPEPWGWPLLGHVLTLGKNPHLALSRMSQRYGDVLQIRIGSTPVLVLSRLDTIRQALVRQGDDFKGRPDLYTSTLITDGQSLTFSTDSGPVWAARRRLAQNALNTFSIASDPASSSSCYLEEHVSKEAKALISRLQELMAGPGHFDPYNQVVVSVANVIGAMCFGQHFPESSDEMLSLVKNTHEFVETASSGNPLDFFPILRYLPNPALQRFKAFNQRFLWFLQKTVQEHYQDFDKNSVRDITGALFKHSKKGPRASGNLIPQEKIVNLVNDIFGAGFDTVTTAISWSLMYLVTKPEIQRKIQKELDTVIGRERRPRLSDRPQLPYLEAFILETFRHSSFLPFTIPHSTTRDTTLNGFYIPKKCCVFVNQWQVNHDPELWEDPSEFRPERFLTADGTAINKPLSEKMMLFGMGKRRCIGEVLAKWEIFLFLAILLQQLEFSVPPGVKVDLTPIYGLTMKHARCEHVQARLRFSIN

[9] = molecular target: Cytochrome P450 2C9 (Homo sapiens, UniProt P11712); experiment: Inhibition of CYP2C9 in human microsomes preincubated for 5 mins before substrate addition measured after 10 mins by LC/MS/MS analysis; type: ADME
[10] = molecular target: Cytochrome P450 2C19 (Homo sapiens, UniProt P33261); experiment: Inhibition of CYP2C19 in human microsomes preincubated for 5 mins before substrate addition measured after 10 mins by LC/MS/MS analysis; type: ADME
[11] = molecular target: Cytochrome P450 2D6 (Homo sapiens, UniProt P10635); experiment: Inhibition of CYP2D6 in human microsomes preincubated for 5 mins before substrate addition measured after 10 mins by LC/MS/MS analysis; type: ADME
[12] = molecular target: Cytochrome P450 3A4 (Homo sapiens, UniProt P08684); experiment: Inhibition of CYP3A4 in human microsomes preincubated for 5 mins before substrate addition measured after 10 mins by LC/MS/MS analysis; type: ADME
[13] = system: Liver microsome; experiment: Intrinsic clearance in human liver microsomes assessed per mg protein at 100 uM by LC-MS/MS analysis; type: ADME
[14] = molecular target: Translocator protein (Homo sapiens) (UniProt P30536); experiment: Binding affinity to TSPO (unknown origin) by PDSP screening
[15] = molecular target: Sigma non-opioid intracellular receptor 1 (Homo sapiens) (UniProt Q99720); experiment: Binding affinity to sigma1 receptor (unknown origin) by PDSP screening
[16] = organism: Homo sapiens; experiment: Binding affinity to sigma2 receptor (unknown origin) by PDSP screening
[17] = Permeability across apical to basolateral side of human Caco2 cells expressing P-gp; type: ADME, cell-based; settings: caco-2
[18] = molecular target: Voltage-gated inwardly rectifying potassium channel KCNH2 (Homo sapiens, UniProt Q12809); experiment: Inhibition of human ERG by PDSP screening
[19] = molecular target: T4, Adenosine receptor A1 (Mus musculus) (UniProt Q60612); experiment: Displacement of [125I]I-AB-MECA from mouse A1 adenosine receptor expressed in HEK293 cells at 10 uM after 60 mins by liquid scintillation counting
T4 sequence (whole entry): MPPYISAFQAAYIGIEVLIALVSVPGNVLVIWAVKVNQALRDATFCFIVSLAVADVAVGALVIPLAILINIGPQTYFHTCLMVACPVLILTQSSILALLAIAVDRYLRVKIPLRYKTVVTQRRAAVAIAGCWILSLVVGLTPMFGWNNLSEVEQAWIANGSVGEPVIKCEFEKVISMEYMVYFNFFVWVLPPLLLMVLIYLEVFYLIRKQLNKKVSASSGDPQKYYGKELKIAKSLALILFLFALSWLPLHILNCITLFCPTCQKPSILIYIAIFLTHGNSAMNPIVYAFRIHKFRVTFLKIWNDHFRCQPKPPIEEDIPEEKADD

[20] = molecular target: Adenosine receptor A3 (Mus musculus, UniProt Q61618); experiment: Displacement of [125I]I-AB-MECA from mouse A3 adenosine receptor expressed in HEK293 cells after 60 mins by liquid scintillation counting; type: cell-based
[21] = system: CHO; experiment: Selectivity ratio of Ki for mouse A3 adenosine receptor expressed in HEK293 cells to Ki for human recombinant A3 adenosine receptor expressed in CHO cells; type: cell-based
[22] = system: CHO; experiment: Selectivity ratio of IC50 for human ERG to IC50 for human recombinant A3 adenosine receptor expressed in CHO cells; type: cell-based
[23] = molecular target: hERG (KCNH2) (Homo sapiens, UniProt Q12809); experiment: Inhibition of human ERG at 10 uM by PDSP screening
Chain of hERG (KCNH2) (Q12809 whole entry): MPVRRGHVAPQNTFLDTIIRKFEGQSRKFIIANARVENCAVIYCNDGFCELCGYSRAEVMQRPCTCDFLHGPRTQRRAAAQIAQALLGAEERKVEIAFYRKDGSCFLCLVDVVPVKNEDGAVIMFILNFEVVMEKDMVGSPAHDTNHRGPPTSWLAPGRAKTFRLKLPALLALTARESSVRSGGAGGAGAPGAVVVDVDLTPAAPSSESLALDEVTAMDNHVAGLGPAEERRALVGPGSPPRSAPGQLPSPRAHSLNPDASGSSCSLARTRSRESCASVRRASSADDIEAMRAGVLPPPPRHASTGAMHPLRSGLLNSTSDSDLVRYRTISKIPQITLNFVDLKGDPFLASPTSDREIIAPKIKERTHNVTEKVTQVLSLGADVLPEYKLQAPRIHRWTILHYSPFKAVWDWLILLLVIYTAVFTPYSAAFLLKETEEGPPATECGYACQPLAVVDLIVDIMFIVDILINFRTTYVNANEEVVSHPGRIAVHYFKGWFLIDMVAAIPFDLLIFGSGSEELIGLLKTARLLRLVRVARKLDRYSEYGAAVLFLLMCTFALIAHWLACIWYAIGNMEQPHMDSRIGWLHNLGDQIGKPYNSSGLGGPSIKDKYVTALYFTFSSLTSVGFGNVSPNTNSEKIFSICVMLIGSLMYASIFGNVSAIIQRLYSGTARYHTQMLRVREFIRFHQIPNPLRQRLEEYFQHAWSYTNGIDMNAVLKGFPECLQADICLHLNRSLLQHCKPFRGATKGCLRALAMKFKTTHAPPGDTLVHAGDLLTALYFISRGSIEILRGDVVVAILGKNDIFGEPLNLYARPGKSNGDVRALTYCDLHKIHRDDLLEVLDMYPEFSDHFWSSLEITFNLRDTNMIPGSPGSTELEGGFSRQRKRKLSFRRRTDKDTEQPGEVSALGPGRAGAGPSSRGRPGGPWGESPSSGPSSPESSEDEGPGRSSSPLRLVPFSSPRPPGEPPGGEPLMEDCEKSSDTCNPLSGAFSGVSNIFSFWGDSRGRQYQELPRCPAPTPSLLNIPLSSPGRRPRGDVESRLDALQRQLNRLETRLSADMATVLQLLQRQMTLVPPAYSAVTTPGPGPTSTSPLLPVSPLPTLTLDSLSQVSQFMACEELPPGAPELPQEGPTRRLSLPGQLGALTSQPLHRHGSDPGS

Chain of Adenosine receptor A2a (Mus musculus) (Q60613 whole entry): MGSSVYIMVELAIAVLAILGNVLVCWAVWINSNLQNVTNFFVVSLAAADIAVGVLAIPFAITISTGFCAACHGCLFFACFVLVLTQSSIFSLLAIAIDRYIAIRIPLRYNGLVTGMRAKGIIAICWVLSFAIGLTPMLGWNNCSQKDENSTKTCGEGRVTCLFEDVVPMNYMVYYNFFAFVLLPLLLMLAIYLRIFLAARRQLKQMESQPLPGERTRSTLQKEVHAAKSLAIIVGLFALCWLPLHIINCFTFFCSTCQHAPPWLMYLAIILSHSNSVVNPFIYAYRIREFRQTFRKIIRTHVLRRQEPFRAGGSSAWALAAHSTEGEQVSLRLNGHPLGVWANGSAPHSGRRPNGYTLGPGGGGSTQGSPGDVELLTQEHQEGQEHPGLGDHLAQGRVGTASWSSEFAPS
Chain of Adenosine receptor A2a (Homo sapiens) (P29274 whole entry): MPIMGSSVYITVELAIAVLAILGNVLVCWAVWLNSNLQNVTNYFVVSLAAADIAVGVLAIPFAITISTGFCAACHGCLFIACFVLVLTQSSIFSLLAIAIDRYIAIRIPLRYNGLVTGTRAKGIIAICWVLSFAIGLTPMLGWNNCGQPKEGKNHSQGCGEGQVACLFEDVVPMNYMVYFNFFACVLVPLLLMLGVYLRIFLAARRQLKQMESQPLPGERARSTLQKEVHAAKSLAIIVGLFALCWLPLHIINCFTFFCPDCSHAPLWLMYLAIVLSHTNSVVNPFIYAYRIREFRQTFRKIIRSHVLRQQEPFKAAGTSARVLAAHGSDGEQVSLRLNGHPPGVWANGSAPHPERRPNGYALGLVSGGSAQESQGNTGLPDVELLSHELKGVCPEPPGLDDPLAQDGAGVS
Chain of Voltage-gated inwardly rectifying potassium channel KCNH2 (Q12809 whole entry): as the sequence (Q12809 whole entry) above
Chain of Cytochrome P450 2D6 (P10635 whole entry): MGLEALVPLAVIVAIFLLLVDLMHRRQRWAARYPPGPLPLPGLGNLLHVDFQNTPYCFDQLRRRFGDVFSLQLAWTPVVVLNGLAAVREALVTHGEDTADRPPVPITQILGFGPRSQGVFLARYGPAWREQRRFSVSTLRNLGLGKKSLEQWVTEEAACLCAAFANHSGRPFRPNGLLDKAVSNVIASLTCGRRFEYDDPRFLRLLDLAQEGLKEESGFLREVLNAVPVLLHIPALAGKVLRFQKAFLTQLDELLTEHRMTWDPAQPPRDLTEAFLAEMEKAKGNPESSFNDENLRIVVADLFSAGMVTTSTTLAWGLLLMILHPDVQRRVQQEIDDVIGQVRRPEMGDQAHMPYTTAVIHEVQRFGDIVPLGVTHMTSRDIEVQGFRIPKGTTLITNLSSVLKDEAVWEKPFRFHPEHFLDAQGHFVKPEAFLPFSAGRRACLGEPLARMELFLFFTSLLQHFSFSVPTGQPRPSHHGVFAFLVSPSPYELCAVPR
Chain of Cytochrome P450 2C19 (P33261 whole entry): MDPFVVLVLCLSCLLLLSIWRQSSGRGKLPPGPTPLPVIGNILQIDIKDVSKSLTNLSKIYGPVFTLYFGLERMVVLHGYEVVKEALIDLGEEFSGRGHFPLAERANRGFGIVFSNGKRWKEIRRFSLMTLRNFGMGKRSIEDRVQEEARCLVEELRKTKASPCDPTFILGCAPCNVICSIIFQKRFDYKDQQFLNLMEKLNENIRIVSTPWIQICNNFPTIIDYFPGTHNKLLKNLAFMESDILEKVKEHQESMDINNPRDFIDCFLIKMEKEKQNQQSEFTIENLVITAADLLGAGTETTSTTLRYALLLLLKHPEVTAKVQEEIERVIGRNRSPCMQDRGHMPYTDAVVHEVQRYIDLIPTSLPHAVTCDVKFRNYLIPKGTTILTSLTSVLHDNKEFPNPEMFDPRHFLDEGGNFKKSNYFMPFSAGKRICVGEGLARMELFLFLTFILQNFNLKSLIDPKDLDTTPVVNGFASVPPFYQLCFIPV
Chain of Cytochrome P450 2C9 (P11712 whole entry): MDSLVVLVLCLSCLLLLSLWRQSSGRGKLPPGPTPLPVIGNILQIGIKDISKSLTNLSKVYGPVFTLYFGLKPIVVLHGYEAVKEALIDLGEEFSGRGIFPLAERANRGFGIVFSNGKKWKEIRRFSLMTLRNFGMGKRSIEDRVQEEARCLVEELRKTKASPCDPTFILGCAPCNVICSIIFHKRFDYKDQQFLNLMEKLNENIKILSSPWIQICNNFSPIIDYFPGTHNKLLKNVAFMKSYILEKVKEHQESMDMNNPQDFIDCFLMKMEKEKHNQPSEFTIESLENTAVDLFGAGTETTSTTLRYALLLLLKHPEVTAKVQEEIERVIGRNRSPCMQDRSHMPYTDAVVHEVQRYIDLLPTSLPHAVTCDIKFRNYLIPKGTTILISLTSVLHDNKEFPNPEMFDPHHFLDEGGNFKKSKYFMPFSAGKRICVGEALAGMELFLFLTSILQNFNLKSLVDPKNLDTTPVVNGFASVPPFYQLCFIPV
Chain of Sigma non-opioid intracellular receptor 1 (Homo sapiens) (Q99720 whole entry): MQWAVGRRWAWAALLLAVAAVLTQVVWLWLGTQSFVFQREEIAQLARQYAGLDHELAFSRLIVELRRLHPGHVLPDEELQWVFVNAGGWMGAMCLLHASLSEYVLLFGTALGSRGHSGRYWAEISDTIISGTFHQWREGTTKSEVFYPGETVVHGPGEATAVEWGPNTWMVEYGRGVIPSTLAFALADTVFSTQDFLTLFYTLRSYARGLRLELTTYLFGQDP
Chain of Translocator protein (Homo sapiens) (P30536 whole entry): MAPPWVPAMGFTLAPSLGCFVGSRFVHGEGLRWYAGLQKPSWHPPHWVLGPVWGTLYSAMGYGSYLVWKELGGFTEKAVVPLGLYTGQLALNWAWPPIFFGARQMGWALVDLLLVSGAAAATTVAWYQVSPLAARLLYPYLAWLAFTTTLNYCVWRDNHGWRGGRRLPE

Structure (SMILES)	inhibition [1]	inhibition [2]	inhibition [3]	Time [4]	Emax at 3 µmol/kg [5]	Activity [6]	Imax [7]	IC50 [8]	IC50 [9]	IC50 [10]	IC50 [11]	IC50 [12]	CLH [13]	permeability [17]	IC50 [18]	inhibition [19]	inhibition at 10 µM [23]	also measured
CNC(=O)[C@@]12C[C@@H]1[C@@H](n1cnc3c(NC)nc(C#Cc4ccc(Cl)s4)nc31)[C@H](O)[C@@H]2O	6%	24%	7%	0.5 h	93.3%	82.8%	35%	> 10 µM	> 10 µM	> 10 µM	> 10 µM	> 10 µM	3.69 µL/min	permeable	12.9 µM	38%		Activity [14]: Active; Activity [15]: Active; Activity [16]: Active
CNC(=O)[C@@]12C[C@@H]1[C@@H](n1cnc3c(NC)nc(C#Cc4cnccn4)nc31)[C@H](O)[C@@H]2O	37%	25%	12%	1 h	100%		30%	> 10 µM	> 10 µM	> 10 µM	> 10 µM	> 10 µM	2.99 µL/min	impermeable				
CNC(=O)[C@@]12C[C@@H]1[C@@H](n1cnc3c(NC)nc(C#Cc4ccc(F)c(F)c4)nc31)[C@H](O)[C@@H]2O				1 h	99%	28.7%									27 µM			Ki [20]: 0.086 µM; Ratio Ki [21]: > 30; Ratio IC50 [22]: > 10000
CNC(=O)[C@@]12C[C@@H]1[C@@H](n1cnc3c(NC)nc(C#Cc4cnn(C)c4)nc31)[C@H](O)[C@@H]2O	35%	12%	16%	1 h	87.3%											72%	28%	
CNC(=O)[C@@]12C[C@@H]1[C@@H](n1cnc3c(NC)nc(C#Cc4ccco4)nc31)[C@H](O)[C@@H]2O	30%	18%	17%	1 h	100%	27.6%								permeable		59%	21%	
